Experimental data taken from ChEMBL document CHEMBL4041488, “Structural Characterization and Assessment of the Cytotoxicity of 2,3-Dihydro-1H-indene Derivatives and Coumarin Glucosides from the Bark of Streblus indicus” (J Nat Prod, 2016).

Tests used:
A549 = test: Cytotoxicity against human A549 cells assessed as reduction in cell viability after 48 hrs by MTT assay; assay type: functional, cell-based; conditions: A549, 48 h
In short: (§1)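 1 × 10^4 cells per well, pre-incubated 12 h at 37 °C under 5% CO2, then exposed to serial dilutions of compound (paclitaxel as reference) for 48 h. MTT reagent (5 mg/mL) added for a further 4 h, formazan dissolved in DMSO, absorbance read at 570 nm. Three independent experiments, each in triplicate; IC50 from sigmoid curve fitting.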

MCF7 = test: Cytotoxicity against human MCF7 cells assessed as reduction in cell viability after 48 hrs by MTT assay; assay type: functional, cell-based; conditions: MCF7, 48 h; in short: as §1

Row | SMILES | IC50 (A549) | IC50 (MCF7)
1 | COc1cc(O)ccc1C(=O)C[C@H]1c2ccc(O)c(O)c2C[C@@H]1C(C)(C)O | 2.5 µM | 3.9 µM
2 | COc1cc(C(=O)OC[C@H]2O[C@@H](Oc3ccc4ccc(=O)oc4c3)[C@H](O)[C@@H](O)[C@@H]2O)cc(OC)c1O | > 10 µM | > 10 µM
3 | COC(=O)C[C@@H]1c2c(-c3ccc(O)cc3OC)cc(O)c(O)c2C[C@H]1C(C)(C)O | 6 µM | 7.2 µM
4 | COc1cc(C(=O)OC[C@H]2O[C@@H](Oc3cc4oc(=O)ccc4cc3OC)[C@H](O)[C@@H](O)[C@@H]2O)ccc1O[C@@H]1O[C@H](CO)[C@@H](O)[C@H](O)[C@H]1O | > 10 µM | > 10 µM
5 | COc1cc(O)ccc1C(=O)C[C@@H]1c2ccc(O)c(O)c2C[C@H]1C(C)(C)O | 2.2 µM | 3.3 µM
6 | COc1cc2ccc(=O)oc2cc1O[C@@H]1O[C@H](COC(=O)c2cc(OC)c(O[C@@H]3O[C@H](CO)[C@@H](O)[C@H](O)[C@H]3O)c(OC)c2)[C@@H](O)[C@H](O)[C@H]1O | > 10 µM | > 10 µM
7 | COc1cc2ccc(=O)oc2cc1O[C@@H]1O[C@H](COC(=O)CCc2cc(OC)c(O[C@@H]3O[C@H](CO)[C@@H](O)[C@H](O)[C@H]3O)c(OC)c2)[C@@H](O)[C@H](O)[C@H]1O | > 10 µM | > 10 µM
8 | COC(=O)C[C@@H]1c2c(-c3ccc(O)cc3OC)cc(O)c(O)c2C[C@@H]1C(C)(C)O | 5.6 µM | 6.7 µM
